Experimental data pooled from the literature.
Protocols differ between the studies behind these lines.
Effect on: metabolic stability
Host: rat
Sample: liver microsomes

Compound | tested at | pH | half-life [min]
N#Cc1ccc(C[C@H](Nc2ncc(-c3ccc(F)cc3)o2)C(=O)N2CCc3ccccc32)cc1 | 10 µM | pH 7.4 | 43
CCN(CC)Cc1ccc2cc(COC(=O)Nc3ccc(C(=O)NO)cc3)ccc2c1 | – | pH 7.4 | 92.9
N#Cc1ccc(C[C@H](Nc2c(Nc3ccc(Br)cc3)c(=O)c2=O)C(=O)N2CCc3ccccc32)cc1 | 10 µM | pH 7.4 | 38
NCc1ccc(-c2nn(Cc3ccccc3)c3ccccc23)o1 | 1 µM | pH 7.4 | > 30
N#Cc1ccc(C[C@H](Nc2nnc(-c3ccc(F)cc3)s2)C(=O)N2CCc3ccccc32)cc1 | 10 µM | pH 7.4 | 19.3
COc1cnccc1Cn1nc(-c2ccc(CO)o2)c2ccccc21 | 1 µM | pH 7.4 | 7
N#Cc1ccc(C[C@H](Nc2nnc(-c3ccc(Br)cc3)s2)C(=O)N2CCc3ccccc32)cc1 | 10 µM | pH 7.4 | 15
COc1ncccc1Cn1nc(-c2ccc(CO)o2)c2ccccc21 | 1 µM | pH 7.4 | 6
C=CCn1c(=O)c2cnc(Nc3ccc(N4CCN(C)CC4)cc3)nc2n1-c1ccc2c(n1)[C@@](O)(CC)CC2 | – | – | 79
Cc1[nH]c(C)c(S(=O)(=O)Nc2ccc(C(F)(F)F)c(Cl)c2Cl)c1C(=O)N1CCC(F)(F)C1 | – | – | 32
OCc1ccc(-c2nn(Cc3ccncc3)c3ccccc23)o1 | 1 µM | pH 7.4 | 12
Cc1[nH]c(C)c(S(=O)(=O)Nc2ccc(C(F)(F)F)c(Cl)c2)c1C(=O)N(C)C | – | – | 5.7
O=C1CCC(N2Cc3cc(C4CCN(Cc5ccccc5)CC4)ccc3C2=O)C(=O)N1 (stereo not shown) | 1 µM | – | > 60
